This note sets out measurements from ChEMBL document CHEMBL1147890, “Synthesis of the new pseudo-symmetrical tamoxifen derivatives and their anti-tumor activity” (Bioorg Med Chem Lett, 2007).

pIC50: −log10 of the molar value. Active and inactive are the calls of the source. The rule behind the calls is not given here.

Assay [1] concerns HL-60. Nature of the assay: Antitumor activity against HL60 cells after 3 hrs by MTT assay. The assay is classed as functional, cell-based. The settings on record: Homo sapiens, HL-60, 3 h. Summed up:
(§1)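 HL-60 human acute promyelocytic leukemia cells exposed for 0–6 h at final 2.5, 5, 7.5 and 10 µM. Viability read by MTT (mitochondrial succinic dehydrogenase reduces dye to formazan). Growth rate expressed against formazan absorbance at 0 h set to 1.0. SD, n = 5. IC50 taken as median growth-inhibitory concentration at 3 h or 6 h.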
(Tetrazolium assays rely on reduction of a dye to a coloured formazan, in cell work by metabolically active cells.)

In assay [2] the test system is HL-60. As to the kind of experiment: Antitumor activity against HL60 cells at 5 ug/ml after 4 hrs by MTT assay. The assay is classed as functional, Homo sapiens. Summed up: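 HL-60 cells given 5 µg/mL. Viability measured by MTT formazan absorbance after 4 h and expressed relative to the 0 h reading.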
Assay [3] concerns HL-60. Nature of the assay: Antitumor activity against HL60 cells at 10 uM after 6 hrs by MTT assay. The assay is classed as functional, Homo sapiens. Summed up: as §1
The test system of assay [4] is HL-60. Nature of the assay: Antitumor activity against HL60 cells at 7.5 uM after 6 hrs by MTT assay. The assay is classed as functional, Homo sapiens. The gist of the method: as §1
The test system of assay [5] is HL-60. As to the kind of experiment: Induction of apoptosis in HL60 cells assessed as DNA fragmentation at 9 uM by agarose gel electrophoresis. The assay is classed as functional, cell-based. To be noted: Homo sapiens. Summed up: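 Apoptosis versus necrosis judged by oligonucleosomal DNA cleavage on agarose gel electrophoresis. HL-60 cells treated 6 h at 9 µM final. Controls were medium only, tamoxifen, ethanol and actinomycin D.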

Assay [6] has as its system HL-60. Nature of the assay: Antitumor activity against HL60 cells at 5 uM after 6 hrs by MTT assay. The assay is classed as functional, Homo sapiens. Summed up:
as §1

Assay [7] relates to HL-60. Nature of the assay: Antitumor activity against HL60 cells after 6 hrs by MTT assay. The assay is classed as functional, cell-based. To be noted: Homo sapiens, HL-60, 6 h. Summed up:
as §1

For the compound `CCC(=C(c1ccc(OCCN2CCCC2)cc1)c1ccc(OCCN2CCCC2)cc1)c1ccccc1`, the pIC50 (in general, the IC50 on a negative log10 scale, so that one unit is a factor of ten) in the assay on HL-60 [1] is 5.40; in the assay on HL-60 [7], 5.52. The Activity in the assay on HL-60 [2], in the assay with HL-60 [3], in the assay on HL-60 [4] and in the assay on HL-60 [6] was greater than 90% throughout. Also, in the assay on HL-60 [5], the result was Active.
For `CCC(=C(c1ccc(OCCN2CCCCC2)cc1)c1ccc(OCCN2CCCCC2)cc1)c1ccccc1`, the Activity in the assay with HL-60 [3] and in the assay with HL-60 [4] was greater than 80% throughout. For the same compound, in the assay with HL-60 [5], the result was Active. This compound also showed a pIC50 in the assay with HL-60 [7] of 5.30.
